Where “and” joins values, the source holds several entries; their conditions need not be identical. Equal entries are not always repeated.
How the values were obtained:
PC-3 = assay: Cytotoxicity against apoptotic-sensitive human PC3 cells assessed as growth inhibition after 72 hrs by MTT-based colorimetric assay; type: functional, cell-based
Summary of the method: (§1)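 MTT colorimetric assay, 72 h exposure to the fumarate salt. Read-out is reduction of MTT to formazan by living cells. IC50 is the concentration that reduces the whole cell population by 50%. Six replicates per condition. Where compounds were not tested on every line, apoptosis-sensitive lines were PC3, MCF-7, LoVo and B16F10, and apoptosis-resistant lines were U373, T98G, A549 and SK-MEL-28.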

MCF7 = assay: Cytotoxicity against apoptotic-sensitive human MCF7 cells assessed as growth inhibition after 72 hrs by MTT-based colorimetric assay; type: functional, cell-based; summary of the method: as §1
LoVo = assay: Cytotoxicity against apoptotic-sensitive human LoVo cells assessed as growth inhibition after 72 hrs by MTT-based colorimetric assay; type: functional, cell-based; summary of the method: as §1
SK-MEL-28 = assay: Cytotoxicity against apoptotic-resistant human SK-MEL-28 cells assessed as growth inhibition after 72 hrs by MTT-based colorimetric assay; type: functional, cell-based; summary of the method: as §1
A549 = assay: Cytotoxicity against apoptotic-resistant human A549 cells assessed as growth inhibition after 72 hrs by MTT-based colorimetric assay; type: functional, cell-based; summary of the method: as §1
T98G = assay: Cytotoxicity against apoptotic-resistant human T98G cells assessed as growth inhibition after 72 hrs by MTT-based colorimetric assay; type: functional, cell-based; summary of the method: as §1
[1] = Cytotoxicity against apoptotic-resistant human U373 cells assessed as growth inhibition after 72 hrs by MTT-based colorimetric assay; type: functional, cell-based, U-373MG ATCC; summary of the method: as §1

SMILES | IC50 (PC-3; Homo sapiens, PC-3, 72 h) [µM] | IC50 (MCF7; Homo sapiens, MCF7, 72 h) [µM] | IC50 (LoVo; Homo sapiens, LoVo, 72 h) [µM] | IC50 (SK-MEL-28; Homo sapiens, SK-MEL-28, 72 h) [µM] | IC50 (A549; Homo sapiens, A549, 72 h) [µM] | IC50 (T98G; Homo sapiens, T98G, 72 h) [µM] | IC50 ([1]; Homo sapiens, U373 MG, 72 h) [µM] | IC50 (PC-3; pc-3) | IC50 (MCF7; mcf7) | IC50 (LoVo; lovo) | IC50 (SK-MEL-28; sk-mel-28) | IC50 (A549; a549) | IC50 (T98G; t98g) | IC50 ([1]; u-373mg atcc) [µM]
Cc1ccc2c(c1)-c1cnc(n1C)OCCCCCCCCO2 | 36 | 34 | 34 | 55 | 41 | 63 | 57 | – | – | – | – | – | – | –
C=CCCCCOc1ccccc1-c1cnc(NC(=O)CCCC=C)n1C | 11 | 22 | 10 | 7 | 8 | 22 | 7 | – | – | – | – | – | – | –
C=CCCCCOc1ccccc1-c1cnc(OCCC=C)n1C | 19 | 8 | 12 | 17 | 9 | 29 | 33 | – | – | – | – | – | – | –
C=CCCCCOc1ccccc1-c1cnc(OCCCC=C)n1C | 28 | 7 | 4 | 19 | 3 | 3 | 5 | – | – | – | – | – | – | –
Cn1c2cnc1OCCCCCCCCOc1ccccc1-2 (single isomer, unassigned; atropisomer) | – | – | – | – | – | – | – | 49 µM and 57 µM | 44 µM and 43 µM | 37 µM and 63 µM | 64 µM and 66 µM | 59 µM and 54 µM | 75 µM and 92 µM | 71
C=CCCCCOc1cc(F)ccc1-c1cnc(OCCC=C)n1C | 64 | 59 | 45 | 83 | 74 | > 100 | > 100 | – | – | – | – | – | – | –
COc1ccc2c(c1)-c1cnc(n1C)OCCCCCCCCO2 | 40 | 32 | 34 | 57 | 40 | 68 | 63 | – | – | – | – | – | – | –
Cn1c2cnc1OCCCCCCCCOc1ccc(F)cc1-2 | 52 | 52 | 43 | 72 | 58 | 77 | 73 | – | – | – | – | – | – | –
C=CCCCCOc1ccc(F)cc1-c1cnc(OCCC=C)n1C | 52 | 43 | 38 | 82 | 61 | 87 | 73 | – | – | – | – | – | – | –
C=CCCCCOc1ccccc1-c1cnc(OCCOCC=C)n1C | 36 | 32 | 26 | 59 | 34 | 65 | 60 | – | – | – | – | – | – | –
Cn1c2cnc1OCCCCCCCCCCCOc1ccccc1-2 | 36 | 41 | 32 | 47 | 36 | 56 | 48 | – | – | – | – | – | – | –
C=CCCCCOc1ccccc1-c1cnc(S(=O)(=O)c2ccccc2)n1C | 33 | 25 | 27 | 38 | 38 | 71 | 63 | – | – | – | – | – | – | –
C=CCCCCOc1cc2ccccc2cc1-c1cnc(OCCCCC=C)n1C | 38 | 37 | 25 | 59 | 16 | 40 | 33 | – | – | – | – | – | – | –
Cn1c2cnc1OCCCCCCCCCCOc1ccccc1-2 | 31 | 24 | 33 | 31 | 48 | 41 | 31 | – | – | – | – | – | – | –
C=CCCOc1ccccc1-c1cnc(S(=O)(=O)c2ccccc2)n1C | 42 | 67 | 32 | 60 | 73 | > 100 | > 100 | – | – | – | – | – | – | –
Cn1c2cnc1OCCCCCCCCOc1cc(F)ccc1-2 | 46 | 35 | 32 | 58 | 43 | 69 | 70 | – | – | – | – | – | – | –
Cn1c2cnc1NC(=O)CCCCCCCCCOc1ccccc1-2 | 61 | 61 | 33 | 59 | 43 | 64 | 38 | – | – | – | – | – | – | –
Cn1c2cnc1OCCCCCCCCCCOc1cc3ccccc3cc1-2 | 25 | 24 | 28 | 33 | 20 | 22 | 29 | – | – | – | – | – | – | –
Cn1c(-c2ccccc2O)cnc1S(=O)(=O)c1ccccc1 | > 100 | > 100 | 56 | > 100 | > 100 | > 100 | > 100 | – | – | – | – | – | – | –
C=CCCCCOc1ccccc1-c1cnc(OC)n1C | 86 | 98 | 47 | 85 | 80 | > 100 | > 100 | – | – | – | – | – | – | –
C=CCCCCOc1ncc(-c2ccccc2OC)n1C | 24 | 5 | 4 | 13 | 5 | 5 | 9 | – | – | – | – | – | – | –
COc1ccccc1-c1cnc(OC)n1C | > 100 | > 100 | 73 | > 100 | > 100 | > 100 | > 100 | – | – | – | – | – | – | –
C=CCCOc1ncc(-c2ccccc2OC)n1C | 25 | 27 | 24 | 21 | 22 | 39 | 16 | – | – | – | – | – | – | –

— ChEMBL document CHEMBL3091366, “New 5-Aryl-1H-imidazoles display in vitro antitumor activity against apoptosis-resistant cancer models, including melanomas, through mitochondrial targeting” (J Med Chem, 2013)
